2 compounds from ChEMBL document CHEMBL4828740, “Discovery of Quinoxaline-Based P1-P3 Macrocyclic NS3/4A Protease Inhibitors with Potent Activity against Drug-Resistant Hepatitis C Virus Variants” (J Med Chem, 2021) can be followed below.

The target in series [1] is T1, Hepatitis C virus serine protease, NS3/NS4A (Hepatitis C virus, UniProt A3EZI9+D2K2A8). The experiment in a line: Inhibition of HCV GT-1a NS3/4a protease using Ac-DE-D(Edans)-EE-Abu-c-[COO]-AS-K(Dabcy1)-NH2 preincubated for 1 hr followed by substrate addition. Type of series: protein complex, Hepatitis C virus subtype 1a.
Series [2] can be described thus: Clearance in Sprague-Dawley rat at 5 mg/kg, iv measured after 0.25 to 24 hrs by LC-MS/MS analysis. Type of series: ADME, organism-based. As to conditions: in vivo, time 0.25-24 hrs.
The nature of series [3]: AUC(0 to 24 hrs) in Sprague-Dawley rat at 5 mg/kg, iv measured after 0.25 to 24 hrs by LC-MS/MS analysis. To be noted: in vivo. Type of series: ADME, organism-based. Also noted: route intravenous, dose 5 mg/kg, time 0.25-24 hrs.
The target in series [4] is T1, Hepatitis C virus serine protease, NS3/NS4A. As to the kind of experiment: Inhibition of HCV GT-3a NS3/4a protease using Ac-DE-D(Edans)-EE-Abu-c-[COO]-AS-K(Dabcy1)-NH2 preincubated for 1 hr followed by substrate addition. Type of series: protein-complex assay, Hepatitis C virus subtype 3a.
Series [5] in a line: Half life in Sprague-Dawley rat at 10 mg/kg, po measured after 0.25 to 24 hrs by LC-MS/MS analysis. Type of series: ADME, organism-based. As to conditions: in vivo, time 0.25-24 hrs.
Series [6] is described as follows: Half life in Sprague-Dawley rat at 5 mg/kg, iv measured after 0.25 to 24 hrs by LC-MS/MS analysis. Type of series: ADME, organism-based. To be noted: in vivo, time 0.25-24 hrs.
For series [7], the system named is Hepatitis C virus. The experiment in a line: Antiviral activity against HCV genotype 1b infected in human Huh7 cells incubated for 96 hrs by luciferase assay. Type of series: functional, organism-based, Hepacivirus hominis. To be noted: Huh-7, 96 h. The gist of the method:
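Con1 (GT-1b) luciferase reporter replicon carrying the H77 (GT-1a) NS3 protease region, either WT or with A156T or D168A introduced by megaprimer mutagenesis. Cured Huh7 cells grown in DMEM with 10% heat-inactivated FBS and 0.1 mM non-essential amino acids. Cells electroporated with replicon RNA and kept with serially diluted inhibitor.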

The nature of series [8]: Tmax in Sprague-Dawley rat at 10 mg/kg, po measured after 0.25 to 24 hrs by LC-MS/MS analysis. Type of series: ADME, organism-based. To be noted: in vivo, time 0.25-24 hrs.
Series [9] is described as follows: Cmax in Sprague-Dawley rat at 10 mg/kg, po measured after 0.25 to 24 hrs by LC-MS/MS analysis. Type of series: ADME, organism-based. Further details: route oral, time 0.25-24 hrs, dose 10 mg/kg. To be noted: in vivo.
The nature of series [10]: Oral bioavailability in Sprague-Dawley rat at 10 mg/kg measured after 0.25 to 24 hrs by LC-MS/MS analysis. Type of series: ADME, organism-based. To be noted: in vivo, time 0.25-24 hrs.
The test system of series [11] is Hepatitis C virus. The experiment in a line: Antiviral activity against HCV genotype 1b harboring A156T mutant infected in human Huh7 cells incubated for 96 hrs by luciferase assay. As to conditions: subtype 1b, Huh-7, 96 h. Type of series: functional, organism-based, Hepacivirus hominis. The gist of the method: (§1)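 Con1 (GT-1b) luciferase reporter replicon carrying the H77 (GT-1a) NS3 protease region, with the mutation introduced by megaprimer site-directed mutagenesis. Cured Huh7 cells were grown in DMEM with 10% heat-inactivated FBS and 0.1 mM non-essential amino acids, electroporated with replicon RNA transcripts, and kept with serially diluted inhibitor. EC50 was taken directly from the inhibition curves.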

In series [12] the test system is Hepatitis C virus. As to the kind of experiment: Antiviral activity against HCV genotype 3a infected in human Huh7.5 cells incubated for 72 hrs by luciferase assay. Type of series: functional, organism-based, Hepacivirus hominis. To be noted: subtype 3a, Huh7.5, 72 h. The gist of the method:
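Huh7.5 cells stably harboring the GT-3a replicon S52/SG-Feo SHI, seeded at 8,000 cells/well. Cells lysed in 1X Passive Lysis Buffer and luciferase activity measured. EC50 taken from drug inhibition curves.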

Series [13] in a line: Volume of distribution at steady state in Sprague-Dawley rat at 5 mg/kg, iv measured after 0.25 to 24 hrs by LC-MS/MS analysis. To be noted: in vivo, time 0.25-24 hrs, read-out: Vdss. Type of series: ADME, organism-based.
The subject of series [14] is Hepatitis C virus. As to the kind of experiment: Antiviral activity against HCV genotype 1b harboring D168A mutant infected in human Huh7 cells incubated for 96 hrs by luciferase assay. Type of series: functional, organism-based, Hepacivirus hominis. To be noted: subtype 1b, Huh-7, 96 h. The gist of the method: as §1

SMILES strings stand for the structures.

In the case of `COc1ccc2nc(C)c(O[C@@H]3C[C@H]4C(=O)N[C@]5(C(=O)NS(=O)(=O)C6(C)CC6)C[C@H]5/C=C/CCCCC[C@H](NC(=O)OC5(C(F)(F)F)CCCC5)C(=O)N4C3)nc2c1`, the inhibitory constant (Ki) in [1] turned out to be 1.3 nM; in series [4] it was 104 nM. In series [2], this compound registered a clearance of 37 mL/min/kg. Moreover, the AUC(0-t) in [3] came out at 2.7 µM·h. For the same compound, the half-life in [5] was 4.9 h; in series [6], 5.3 h. Besides, the EC50 with Hepatitis C virus [7] turned out to be 0.3 nM; in the series with Hepatitis C virus [11], 6.2 nM; in the series with Hepatitis C virus [12] it was 130 nM; in the series on Hepatitis C virus [14], 20 nM. In addition, the Tmax in [8] stood at 3 h. The compound also gave a peak concentration (Cmax) in [9] of 110 nM. Further, the bioavailability in series [10] was 11%. In [13], the Vd is 3.9 L/kg.
With `COc1ccc2nc(C)c(O[C@@H]3C[C@H]4C(=O)N[C@]5(C(=O)NS(=O)(=O)C6(C)CC6)C[C@H]5/C=C/CCCCC[C@H](NC(=O)OC(C)(C)C)C(=O)N4C3)nc2c1`, the Ki was 3.6 nM in [1] and 119 nM in [4]. This compound also gave a clearance in series [2] of 51 mL/min/kg. The compound further came in with an AUC(0-t) in [3] of 2.2 µM·h. For the same compound, the half-life in series [5] is 3 h; in series [6], 5.2 h. For the same compound, the EC50 with Hepatitis C virus [7] came to 0.6 nM; in the series on Hepatitis C virus [11], 2.1 nM; with Hepatitis C virus [12], 300 nM; in the series with Hepatitis C virus [14], 2.2 nM. Further, the Tmax in series [8] worked out at 1.4 h. The same compound came in with a maximum concentration (Cmax) in [9] of 180 nM. This compound returned a bioavailability in series [10] of 10%. Besides, in [13], the Vd was found to be 3.5 L/kg.

By Ki is commonly meant a measure of affinity in units of concentration, obtained from inhibition or displacement. The low end stands for tighter binding, the high end for weaker binding. As a reminder, the clearance is the rate of elimination divided by the concentration. Read a high clearance as a high capacity for elimination. Usually AUC(0-t) stands for exposure summed from dosing to a finite time, without extrapolation to infinity. Read a high AUC(0-t) as high exposure. The half-life is how long it takes for the measured level to halve. As usually defined, the EC50 is the concentration giving half of the maximal effect. Lower therefore signals higher potency in that assay. As a reminder, the Tmax is the time at which the peak concentration occurs. What is called Cmax is the maximum level reached in the sampled fluid or tissue. The bioavailability is dose-corrected exposure relative to a reference, in per cent. Read a low bioavailability as little systemic uptake.
